Experiments:
[1] = Distribution in the lung after 15 min of intravenous administration; assay type: ADME, tissue-based; conditions: 0.25 h
Procedure, shortened: (§1)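 Swiss white mice (20-25 g) anesthetized with sodium pentobarbital (80 mg/kg ip), then given 0.1-0.2 mL (74 kBq) of radioiodinated compound or 201Tl+ by tail-vein injection. Four mice per time point were killed by cardiac puncture/exsanguination at 5, 15, 30 and 60 min (some also at 90 and 120 min). Organs were excised, washed, blotted and weighed, blood was sampled, and radioactivity was counted against injection standards. Values are percent injected dose/g.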

[2] = Distribution in the lung after 30 min of intravenous administration; assay type: ADME, tissue-based; conditions: 0.5 h; procedure, shortened: as §1
[3] = Distribution in the lung after 5 min of intravenous administration; assay type: ADME, tissue-based; procedure, shortened: as §1
[4] = Distribution in the lung after 60 min of intravenous administration; assay type: ADME, tissue-based; conditions: 1 h; procedure, shortened: as §1
[5] = Distribution in the lung after 90 min of intravenous administration; assay type: ADME, tissue-based; conditions: 1.5 h; procedure, shortened: as §1
[6] = Distribution in the muscle after 120 min of intravenous administration; assay type: ADME, tissue-based, Muscle tissue; conditions: 2 h; procedure, shortened: as §1
[7] = Distribution in the muscle after 15 min of intravenous administration; assay type: ADME, tissue-based, Muscle tissue; conditions: 0.25 h; procedure, shortened: as §1
[8] = Distribution in the muscle after 5 min of intravenous administration; assay type: ADME, tissue-based, Muscle tissue; procedure, shortened: as §1
[9] = Distribution in the muscle after 60 min of intravenous administration; assay type: ADME, tissue-based, Muscle tissue; conditions: 1 h; procedure, shortened: as §1
[10] = Distribution in the muscle after 90 min of intravenous administration; assay type: ADME, tissue-based, Muscle tissue; conditions: 1.5 h; procedure, shortened: as §1
[11] = Distribution in the spleen after 120 min of intravenous administration; assay type: ADME, tissue-based; conditions: 2 h; procedure, shortened: as §1
[12] = Distribution in the spleen after 15 min of intravenous administration; assay type: ADME, tissue-based; conditions: 0.25 h; procedure, shortened: as §1
[13] = Distribution in the spleen after 30 min of intravenous administration; assay type: ADME, tissue-based; conditions: 0.5 h; procedure, shortened: as §1
[14] = Distribution in the spleen after 5 min of intravenous administration; assay type: ADME, tissue-based; procedure, shortened: as §1
[15] = Distribution in the spleen after 60 min of intravenous administration; assay type: ADME, tissue-based; conditions: 1 h; procedure, shortened: as §1
[16] = Distribution in the spleen after 90 min of intravenous administration; assay type: ADME, tissue-based; conditions: 1.5 h; procedure, shortened: as §1
[17] = Distribution in the blood after 120 min of intravenous administration; assay type: ADME, tissue-based; conditions: 2 h; procedure, shortened: as §1
[18] = Distribution in the blood after 15 min of intravenous administration; assay type: ADME, tissue-based; conditions: 0.25 h; procedure, shortened: as §1
[19] = Distribution in the blood after 30 min of intravenous administration; assay type: ADME, tissue-based; conditions: 0.5 h; procedure, shortened: as §1
[20] = Distribution in the blood after 5 min of intravenous administration; assay type: ADME, tissue-based; procedure, shortened: as §1
[21] = Distribution in the blood after 60 min of intravenous administration; assay type: ADME, tissue-based; conditions: 1 h; procedure, shortened: as §1
[22] = Distribution in the blood after 90 min of intravenous administration; assay type: ADME, tissue-based; conditions: 1.5 h; procedure, shortened: as §1
[23] = Distribution in the bone after 120 min of intravenous administration; assay type: ADME, tissue-based, Bone element; conditions: 2 h; procedure, shortened: as §1
[24] = Distribution in the bone after 30 min of intravenous administration; assay type: ADME, tissue-based, Bone element; conditions: 0.5 h; procedure, shortened: as §1
[25] = Distribution in the bone after 5 min of intravenous administration; assay type: ADME, tissue-based, Bone element; procedure, shortened: as §1
[26] = Distribution in the bone after 60 min of intravenous administration; assay type: ADME, tissue-based, Bone element; conditions: 1 h; procedure, shortened: as §1
[27] = Distribution in the bone after 90 min of intravenous administration; assay type: ADME, tissue-based, Bone element; conditions: 1.5 h; procedure, shortened: as §1
[28] = Distribution in the heart after 120 min of intravenous administration; assay type: ADME, tissue-based; conditions: 2 h; procedure, shortened: as §1
[29] = Distribution in the heart after 15 min of intravenous administration; assay type: ADME, tissue-based; conditions: 0.25 h; procedure, shortened: as §1
[30] = Distribution in the heart after 30 min of intravenous administration; assay type: ADME, tissue-based; conditions: 0.5 h; procedure, shortened: as §1
[31] = Distribution in the heart after 5 min of intravenous administration; assay type: ADME, tissue-based; procedure, shortened: as §1
[32] = Distribution in the heart after 60 min of intravenous administration; assay type: ADME, tissue-based; conditions: 1 h; procedure, shortened: as §1
[33] = Distribution in the heart after 90 min of intravenous administration; assay type: ADME, tissue-based; conditions: 1.5 h; procedure, shortened: as §1
[34] = Distribution in the kidneys after 120 min of intravenous administration; assay type: ADME, tissue-based, Kidney; conditions: 2 h; procedure, shortened: as §1
[35] = Distribution in the kidneys after 15 min of intravenous administration; assay type: ADME, tissue-based, Kidney; conditions: 0.25 h; procedure, shortened: as §1
[36] = Distribution in the kidneys after 30 min of intravenous administration; assay type: ADME, tissue-based, Kidney; conditions: 0.5 h; procedure, shortened: as §1
[37] = Distribution in the kidneys after 5 min of intravenous administration; assay type: ADME, tissue-based, Kidney; procedure, shortened: as §1
[38] = Distribution in the kidneys after 60 min of intravenous administration; assay type: ADME, tissue-based, Kidney; conditions: 1 h; procedure, shortened: as §1
[39] = Distribution in the liver after 120 min of intravenous administration; assay type: ADME, tissue-based; conditions: 2 h; procedure, shortened: as §1
[40] = Distribution in the liver after 15 min of intravenous administration; assay type: ADME, tissue-based; conditions: 0.25 h; procedure, shortened: as §1
[41] = Distribution in the liver after 30 min of intravenous administration; assay type: ADME, tissue-based; conditions: 0.5 h; procedure, shortened: as §1
[42] = Distribution in the liver after 5 min of intravenous administration; assay type: ADME, tissue-based; procedure, shortened: as §1
[43] = Distribution in the liver after 60 min of intravenous administration; assay type: ADME, tissue-based; conditions: 1 h; procedure, shortened: as §1
[44] = Distribution in the liver after 90 min of intravenous administration; assay type: ADME, tissue-based; conditions: 1.5 h; procedure, shortened: as §1
[45] = Distribution in the lung after 120 min of intravenous administration; assay type: ADME, tissue-based; conditions: 2 h; procedure, shortened: as §1
[46] = tested on: Mus musculus; experiment: Distribution in the muscle after 30 min of intravenous administration; assay type: ADME, organism-based, Muscle tissue; conditions: in vivo, 0.5 h; procedure, shortened: as §1
[47] = Distribution in the bone after 15 min of intravenous administration; assay type: ADME, tissue-based, Bone element; conditions: 0.25 h; procedure, shortened: as §1
[48] = Distribution in the kidneys after 90 min of intravenous administration; assay type: ADME, tissue-based, Kidney; conditions: 1.5 h; procedure, shortened: as §1

C[N+]1(CCOc2cccc(I)c2)CCCCC1
Distribution [1]: 5.5%
Distribution [2]: 4.6%
Distribution [3]: 7.3%
Distribution [4]: 3.4%
Distribution [5]: 2.7%
Distribution [6]: 1.1%
Distribution [7]: 1%
Distribution [8]: 0.9%
Distribution [9]: 1%
Distribution [10]: 1%
Distribution [11]: 2.1%
Distribution [12]: 3.6%
Distribution [13]: 3.4%
Distribution [14]: 5%
Distribution [15]: 2.6%
Distribution [16]: 2.1%
Distribution [17]: 1.4%
Distribution [18]: 2.4%
Distribution [19]: 1.9%
Distribution [20]: 1.9%
Distribution [21]: 1.5%
Distribution [22]: 1.2%
Distribution [23]: 1.3%
Distribution [24]: 2%
Distribution [25]: 1.6%
Distribution [26]: 1.5%
Distribution [27]: 1.3%
Distribution [28]: 17.7%
Distribution [29]: 21.6%
Distribution [30]: 23.1%
Distribution [31]: 20%
Distribution [32]: 19.5%
Distribution [33]: 18.1%
Distribution [34]: 6%
Distribution [35]: 24%
Distribution [36]: 14.1%
Distribution [37]: 40.1%
Distribution [38]: 7.4%
Distribution [39]: 2%
Distribution [40]: 4.9%
Distribution [41]: 4.1%
Distribution [42]: 12.5%
Distribution [43]: 2.4%
Distribution [44]: 2.3%
Distribution [45]: 2.6%
Distribution [46]: 1.1%
Distribution [47]: 2%
Distribution [48]: 5.3%
